miR122 inh: miR-122 inhibition in Huh7 cells. activation (reporter increase), % at 12.5 µM. hit rate 0.3% among 340,000. Huh7 miR-122 Renilla luciferase sensor, 48 h; neutral wells = 0, positive control = 100;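 active means mean replicate activation score at least 90 and every replicate individually at or above 90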;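 further: higher luciferase means less miR-122 activity so hits act as miR-122 inhibitors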
S100A4 inh HTS: S100A4-myosin IIA interaction inhibition; hit rate 0.14% among 360,000; S100A4/TAMRA-MyoIIA peptide fluorescence polarization; P26447; inhibition, % at 10.7 µM;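 active means mean inhibition of at least 70% across replicates, with every replicate also reaching that level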
Target sequence (P26447 whole entry, looked up): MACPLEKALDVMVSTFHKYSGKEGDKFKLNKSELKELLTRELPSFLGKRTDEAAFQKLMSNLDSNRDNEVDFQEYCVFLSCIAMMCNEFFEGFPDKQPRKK
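Material: S100A4 monomer protein / Buffer or medium: 50 mM HEPES pH 7.2, 10 mM CaCl2, 100 mM KCl / Times: 5 min incubation before reading / Benchmarks: neutral control DMSO, positive control TFP / Reagent: labelled myosin peptide probe, 5 nM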
FGF22 binding-1: FGF22 (human) thermal shift binding; AID 651658; Q9HCT0; hit rate 1.5% among 340,000; recombinant FGF22 thermal shift, SYPRO orange fluorescence; percent of sucrose octasulfate shift, DMSO zero; activity (Tm shift, normalised), % at 9.99 µM;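 active means mean Tm shift, scaled 0 neutral to 100 positive control, at about 1.3% or above, every replicate too, limit read from the data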
SIRT5 block: sirtuin-5 (human) deacylase inhibition. hit rate 1.1% among 330,000. AID 652115. Q9NXA8. inhibition, % at 15 µM. Purified SirT5, succinyl-peptide AMC, trypsin-coupled fluorescence; in the data active means inhibition above about 15%
Target sequence (Q9NXA8 whole entry, looked up): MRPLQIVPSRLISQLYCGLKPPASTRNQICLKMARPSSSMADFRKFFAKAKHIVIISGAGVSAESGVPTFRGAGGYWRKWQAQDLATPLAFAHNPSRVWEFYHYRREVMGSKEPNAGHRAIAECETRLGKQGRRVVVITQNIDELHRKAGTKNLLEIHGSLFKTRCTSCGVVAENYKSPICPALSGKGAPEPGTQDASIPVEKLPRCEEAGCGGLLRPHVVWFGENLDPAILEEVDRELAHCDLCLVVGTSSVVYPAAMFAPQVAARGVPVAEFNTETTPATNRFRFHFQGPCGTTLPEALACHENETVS
E-selectin induc: E-selectin induction on HUVECs; P16581; hit rate 0.37% among 260,000; HUVEC E-selectin immunofluorescence imaging; normalized: neutral wells 0, TNF-alpha wells 100; activation, % at 7.58 µM; AID 686992;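 active means mean E-selectin-positive cell signal at least 10% of the positive control, reached in at least 60% of replicates, without over 20% cell loss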
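Test system: HUVEC; input: 3,000 HUVEC/well; measured by: immunofluorescence imaging; read-out: % PE-positive cells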
FGF22 binding-2: FGF22 (human) binding in thermal shift; thermal shift activity, °C (ΔTm) at 38 µM; AID 720646; hit rate 2% among 1,000; shares compounds with FGF22 binding-1; recombinant FGF22 thermal shift, SYPRO orange fluorescence;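 active means fitted rise in melting shift crosses a set limit at or below the top valid dose tested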
FGF22 TSA DP: binders of human FGF22 by thermal shift; AID 743017; Thermal shift assay, SYPRO orange, melting temperature shift; Tm shift (activity), % at 38 µM; 50 tested, under 10 active; shares compounds with FGF22 binding-1;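 active means compounds whose fitted dose curve of melting temperature shift rises past a set threshold within the tested doses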
SYPRO no-protein: counter-screen for FGF22 binders: compound-only thermal shift, no protein; shares compounds with FGF22 binding-1; compound-only SYPRO orange thermal shift counter-screen; AC50, µM (series often up to 38 µM); hit rate 2% among 1,000;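 active means rising signal whose fitted curve reaches the 0.54 level within the top valid dose, showing a melting point, actives reach about 13 µM in these data; inactive means the rest, including activity in the opposite direction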; further: value is where the raw curve crosses a fixed level and not half-maximal
An asterisk follows results filed as active; i = inactive; · = no result shown; ! = not active in a repeat; [ ] = dose if it differs, or a comment. The list is not random: actives were taken first. Their share in the collection is about 2.5%.

SMILES | miR122 inh | S100A4 inh HTS | FGF22 binding-1 | SIRT5 block | E-selectin induc | FGF22 binding-2 | SYPRO no-protein | others
NC(c1ccc(F)c(F)c1)c1nc(-c2cncnc2)cs1 (centres undefined) | 1 | -3 | 38* | 0 | 3 | 0.11 | i
Cc1ccc(C)c(NC(=S)NC(C)C(c2ccccc2)N2CCN(C)CC2)c1 (centres undefined) | · | 5 | 0 | -1 | 0 | · | ·
C[C@H](CO)N1C[C@H](C)[C@@H](CN(C)C)OCCCC[C@H](C)Oc2ccc(NC(=O)Cc3ccccc3)cc2C1=O | -5[16.7 µM] | -17 | · | -3 | 0 | · | ·
O=C(C[C@H]1CC[C@H]2[C@@H](COC[C@@H](O)CN2C(=O)C2CC2)O1)NCc1ccncc1 | 6[16.7 µM] | 0 | 6.3* | -8 | 0 | 0.012[42 µM] | i
CCN(CC(=O)Nc1c(F)cccc1F)C(=O)CCCOc1ccc(OC)cc1 | -5 | 5 | 0 | -1 | · | · | ·
COCCCN1C(=O)[C@@]2(Cc3ccccc31)c1ccccc1C(=O)N(Cc1ccccc1)[C@H]2c1ccc(CO)cc1 | · | 5 | 0 | -3 | · | · | ·
C[C@@H]1CN([C@@H](C)CO)C(=O)c2cc(NC(=O)Nc3ccc(C(F)(F)F)cc3)ccc2O[C@@H]1CN(C)Cc1ccc(C(=O)O)cc1 | -2[16.7 µM] | -6 | 2.5* | 0 | -1 | 0.03 | i
Cc1ccc(Cl)cc1N1CCN(C(=O)Cc2c(C(=O)O)[nH]c3ccc(Cl)cc23)CC1 | 6 | -1 | 7.4* | 0 | 1 | 0.23 | i
O=S(=O)(/N=C(/Nc1nccs1)c1ccc(F)cc1)c1ccccc1 | 8 | 3 | 38* | · | · | -0.062 | i
CCCNC(=O)COC(=O)c1ccccc1C(=O)N(C)C1CCCCC1 | -5 | 0 | 14* | 1 | · | -0.085 | i | FGF22 TSA DP=0
O=C(C1CCOCC1)N1CC2(C1)[C@H](c1ccccc1)[C@@H](CO)N2CCC(F)(F)F | · | 1 | 0 | 1 | 0 | · | ·
CCOc1ccc(N2C(=O)C(CC(=O)Nc3ccccc3)N(Cc3ccccn3)C2=S)cc1 (centres undefined) | 8 | -2 | 1.5* | 0 | 7 | 0.58 | i
COc1c(O)ccc(/C=C(\C#N)c2nc3ccccc3[nH]2)c1[N+](=O)[O-] | -6 | -1 | 1.4* | · | 0 | -0.11 | i
CC[C@]12c3[nH]c4ccccc4c3CCN1C(=O)C(CC(=O)NCCC1=CCCCC1)C[C@@H]2C(=O)N1CCN(C(=O)C2CC2)CC1 (some centres undefined) | -2 | 0 | 0 | 3 | 0 | · | ·
C[C@@H]1CN([C@H](C)CO)C(=O)c2cc(NC(=O)Nc3ccc(C(F)(F)F)cc3)ccc2O[C@@H]1CN(C)Cc1ccc(C(=O)O)cc1 | -1[16.7 µM] | 14 | 1.4* | 0 | 0 | -0.1[42 µM] | i
COCCCNC(=O)[C@@]1(Cc2ccccc2N=[N+]=[N-])N=C(c2ccc(OCCCO)cc2)O[C@H]1c1ccccc1N=[N+]=[N-] | · | -38 | 0 | 2 | · | · | ·
C/C=C/c1ccc([C@H]2[C@@H](CO)N(C(=O)CC)[C@H]2CN(C)S(C)(=O)=O)cc1 | -21[16.7 µM] | · | · | · | 0 | · | ·
O=C(O)Cc1ccc(NC(=O)c2ccc(Cl)c(Cl)c2)cc1 | -2 | -1 | 1.8* | -1 | · | 0.57 | i | FGF22 TSA DP=0
CCNC(=O)C[C@H]1CC[C@@H]2[C@H](COC[C@H](O)CN2S(=O)(=O)c2ccccc2F)O1 | -3[16.7 µM] | -1 | -1 | 2 | 0 | · | ·
Oc1ccc(C=NNC(=S)Nc2ccccc2)nc1 | · | -1 | 1.5* | 3 | 3 | 0.039 | i
COc1ccc(C2=NN(c3ccccc3)C(c3cn(CCC(=O)O)nc3-c3ccccc3)C2)cc1 (centres undefined) | · | -4 | 2.3* | 12 | 0 | 0.065 | i
C[C@H]1CN([C@@H](C)CO)C(=O)c2cc(NC(=O)CCCCCC(=O)Nc3ccccc3N)ccc2O[C@H]1CN(C)Cc1ccc(-c2ccccc2)cc1 | · | · | · | · | 0 | · | ·
CCC(=O)N1CCCCN2[C@H](CO)[C@@H](c3ccc(C#Cc4ccccc4F)cc3)[C@H]2C1 | 1[16.7 µM] | 1 | 1.5* | -2 | 0 | 0.044[42 µM] | i
COc1cc(NC(=O)c2cnc(N)o2)cc(C(=O)Nc2cccc(C(F)(F)F)c2)c1 | -15 | -6 | 2.2*! | 5 | 0 | 0.14 | i
O=C(O)c1ccccc1NS(=O)(=O)c1ccc2ccccc2c1 | · | -4 | 1.6* | 7 | · | -0.049 | i
COc1cc(NC(=O)c2csc(N)n2)cc(C(=O)Nc2cccc(C(F)(F)F)c2)c1 | 7 | -5 | 1.6*! | -1 | 2 | -0.085 | 11µM*
